Experimental data as given in ChEMBL document CHEMBL2331489, “Novel cinnoline-based inhibitors of LRRK2 kinase activity” (Bioorg Med Chem Lett, 2013).
Active and inactive are the calls of the source. No cut-off for these calls is given here.

Target: Dual specificity protein kinase CLK1 (Homo sapiens) (UniProt P49759)
Assay: Inhibition of CLK1 (unknown origin) at 10 uM relative to control
Conditions: not given

Row | Structure (SMILES) | inhibition
1 | CC(C)Nc1c(C(N)=O)nnc2ccc(-c3ccncc3)cc12 | 103%
2 | C[C@@H](Nc1c(C(N)=O)nnc2cc(-c3ccc(S(C)(=O)=O)cc3)ccc12)C1CC1 | 5%
3 | CC(C)Nc1c(C(N)=O)cnc2cc(-c3ccc(S(C)(=O)=O)cc3)ccc12 | 2%
4 | CS(=O)(=O)c1ccc(-c2ccc3c(NC4CCC4)c(C(N)=O)nnc3c2)cc1 | 14%

Further lines, results first:

Row | inhibition | Structure (SMILES)
5 | 60% | CC(C)Nc1c(C(N)=O)nnc2cc(-c3ccncc3)ccc12
6 | 4% | CC(C)Nc1c(C(N)=O)nnc2cc(N3CCOCC3)ccc12
7 | 101% | CC(C)Nc1c(C(N)=O)nnc2ccc(-c3cn[nH]c3)cc12

Target: T1, Dual specificity protein kinase TTK (Homo sapiens) (UniProt P33981)
T1 sequence (whole entry): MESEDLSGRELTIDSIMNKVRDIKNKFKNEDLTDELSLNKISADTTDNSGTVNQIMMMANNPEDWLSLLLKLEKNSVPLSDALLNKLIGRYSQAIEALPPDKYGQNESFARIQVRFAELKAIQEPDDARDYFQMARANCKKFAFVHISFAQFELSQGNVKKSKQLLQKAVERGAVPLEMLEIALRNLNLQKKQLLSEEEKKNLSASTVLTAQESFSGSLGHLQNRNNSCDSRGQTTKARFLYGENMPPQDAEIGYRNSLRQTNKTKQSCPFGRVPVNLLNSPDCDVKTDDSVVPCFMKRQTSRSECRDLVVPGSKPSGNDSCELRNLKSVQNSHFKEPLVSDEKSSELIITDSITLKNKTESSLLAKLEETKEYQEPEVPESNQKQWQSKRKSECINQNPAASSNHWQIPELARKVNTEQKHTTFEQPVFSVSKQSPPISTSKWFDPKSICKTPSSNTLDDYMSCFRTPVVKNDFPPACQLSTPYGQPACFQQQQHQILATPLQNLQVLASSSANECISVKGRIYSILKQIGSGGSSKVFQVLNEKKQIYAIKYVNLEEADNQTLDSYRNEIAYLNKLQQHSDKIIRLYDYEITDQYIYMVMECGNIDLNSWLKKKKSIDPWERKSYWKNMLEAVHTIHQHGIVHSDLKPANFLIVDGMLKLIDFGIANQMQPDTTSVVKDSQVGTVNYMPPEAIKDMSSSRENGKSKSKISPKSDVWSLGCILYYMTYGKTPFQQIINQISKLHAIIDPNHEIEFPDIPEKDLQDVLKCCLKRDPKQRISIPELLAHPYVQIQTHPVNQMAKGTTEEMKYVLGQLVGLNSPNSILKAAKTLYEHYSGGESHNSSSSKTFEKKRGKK
Assay: Inhibition of TTK (unknown origin) at 10 uM relative to control
Conditions: not given

Row | Structure (SMILES) | inhibition
8 | CC(C)Nc1c(C(N)=O)nnc2ccc(-c3ccncc3)cc12 | 93%
9 | C[C@@H](Nc1c(C(N)=O)nnc2cc(-c3ccc(S(C)(=O)=O)cc3)ccc12)C1CC1 | 35%
10 | CC(C)Nc1c(C(N)=O)cnc2cc(-c3ccc(S(C)(=O)=O)cc3)ccc12 | 50%
11 | CS(=O)(=O)c1ccc(-c2ccc3c(NC4CCC4)c(C(N)=O)nnc3c2)cc1 | 60%

Next, values leading:

Row | inhibition | Structure (SMILES)
12 | 94% | CC(C)Nc1c(C(N)=O)nnc2cc(-c3ccncc3)ccc12
13 | 67% | CC(C)Nc1c(C(N)=O)nnc2cc(N3CCOCC3)ccc12
14 | 97% | CC(C)Nc1c(C(N)=O)nnc2ccc(-c3cn[nH]c3)cc12

Target: Proto-oncogene tyrosine-protein kinase receptor Ret (Homo sapiens) (UniProt P07949)
Sequence (P07949 whole entry): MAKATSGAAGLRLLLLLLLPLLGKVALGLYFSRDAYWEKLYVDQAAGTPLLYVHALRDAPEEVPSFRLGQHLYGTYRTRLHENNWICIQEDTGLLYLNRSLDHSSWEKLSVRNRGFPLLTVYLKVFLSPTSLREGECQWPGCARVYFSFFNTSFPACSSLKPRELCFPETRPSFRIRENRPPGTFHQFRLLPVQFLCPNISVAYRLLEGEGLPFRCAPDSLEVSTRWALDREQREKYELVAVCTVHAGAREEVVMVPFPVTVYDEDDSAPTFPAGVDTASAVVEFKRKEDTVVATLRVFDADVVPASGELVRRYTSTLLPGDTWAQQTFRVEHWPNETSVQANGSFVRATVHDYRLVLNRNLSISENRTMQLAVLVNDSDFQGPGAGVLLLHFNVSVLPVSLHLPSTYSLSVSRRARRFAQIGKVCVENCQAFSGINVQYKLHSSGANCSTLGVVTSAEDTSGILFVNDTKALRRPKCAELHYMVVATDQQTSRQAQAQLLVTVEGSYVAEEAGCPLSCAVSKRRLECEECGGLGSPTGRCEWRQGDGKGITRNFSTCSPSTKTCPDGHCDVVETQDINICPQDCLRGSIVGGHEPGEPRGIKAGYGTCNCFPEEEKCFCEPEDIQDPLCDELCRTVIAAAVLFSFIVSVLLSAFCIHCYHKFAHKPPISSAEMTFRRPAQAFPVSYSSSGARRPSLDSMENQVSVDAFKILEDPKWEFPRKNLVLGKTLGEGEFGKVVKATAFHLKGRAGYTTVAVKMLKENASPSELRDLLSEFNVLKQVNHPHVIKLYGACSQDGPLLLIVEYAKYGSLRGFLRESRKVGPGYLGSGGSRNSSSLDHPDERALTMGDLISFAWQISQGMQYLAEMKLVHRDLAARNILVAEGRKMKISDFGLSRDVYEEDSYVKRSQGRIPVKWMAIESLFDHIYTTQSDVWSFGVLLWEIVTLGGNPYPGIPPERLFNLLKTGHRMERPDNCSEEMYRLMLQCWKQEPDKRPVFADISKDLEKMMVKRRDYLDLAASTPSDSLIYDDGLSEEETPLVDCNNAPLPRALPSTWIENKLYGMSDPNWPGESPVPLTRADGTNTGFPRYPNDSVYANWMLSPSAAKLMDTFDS
Assay: Inhibition of RET (unknown origin) at 10 uM relative to control
Conditions: not given

Row | Structure (SMILES) | inhibition
15 | CC(C)Nc1c(C(N)=O)nnc2ccc(-c3ccncc3)cc12 | 93%
16 | C[C@@H](Nc1c(C(N)=O)nnc2cc(-c3ccc(S(C)(=O)=O)cc3)ccc12)C1CC1 | 57%
17 | CC(C)Nc1c(C(N)=O)cnc2cc(-c3ccc(S(C)(=O)=O)cc3)ccc12 | 73%
18 | CS(=O)(=O)c1ccc(-c2ccc3c(NC4CCC4)c(C(N)=O)nnc3c2)cc1 | 62%

Other lines, results leading:

Row | inhibition | Structure (SMILES)
19 | 96% | CC(C)Nc1c(C(N)=O)nnc2cc(-c3ccncc3)ccc12
20 | 83% | CC(C)Nc1c(C(N)=O)nnc2cc(N3CCOCC3)ccc12
21 | 99% | CC(C)Nc1c(C(N)=O)nnc2ccc(-c3cn[nH]c3)cc12

Target: cAMP-dependent protein kinase catalytic subunit alpha (Homo sapiens) (UniProt P17612)
Assay: Inhibition of PRKACA (unknown origin) at 10 uM relative to control
Conditions: not given

Row | Structure (SMILES) | inhibition
22 | CC(C)Nc1c(C(N)=O)nnc2ccc(-c3ccncc3)cc12 | 43%
23 | C[C@@H](Nc1c(C(N)=O)nnc2cc(-c3ccc(S(C)(=O)=O)cc3)ccc12)C1CC1 | -1%
24 | CC(C)Nc1c(C(N)=O)cnc2cc(-c3ccc(S(C)(=O)=O)cc3)ccc12 | 6%
25 | CS(=O)(=O)c1ccc(-c2ccc3c(NC4CCC4)c(C(N)=O)nnc3c2)cc1 | 0%

More lines, now with the values ahead:

Row | inhibition | Structure (SMILES)
26 | 29% | CC(C)Nc1c(C(N)=O)nnc2cc(-c3ccncc3)ccc12
27 | -2% | CC(C)Nc1c(C(N)=O)nnc2cc(N3CCOCC3)ccc12
28 | 53% | CC(C)Nc1c(C(N)=O)nnc2ccc(-c3cn[nH]c3)cc12

Target: Serine/threonine-protein kinase PLK3 (Homo sapiens) (UniProt Q9H4B4)
Sequence (Q9H4B4 whole entry, looked up): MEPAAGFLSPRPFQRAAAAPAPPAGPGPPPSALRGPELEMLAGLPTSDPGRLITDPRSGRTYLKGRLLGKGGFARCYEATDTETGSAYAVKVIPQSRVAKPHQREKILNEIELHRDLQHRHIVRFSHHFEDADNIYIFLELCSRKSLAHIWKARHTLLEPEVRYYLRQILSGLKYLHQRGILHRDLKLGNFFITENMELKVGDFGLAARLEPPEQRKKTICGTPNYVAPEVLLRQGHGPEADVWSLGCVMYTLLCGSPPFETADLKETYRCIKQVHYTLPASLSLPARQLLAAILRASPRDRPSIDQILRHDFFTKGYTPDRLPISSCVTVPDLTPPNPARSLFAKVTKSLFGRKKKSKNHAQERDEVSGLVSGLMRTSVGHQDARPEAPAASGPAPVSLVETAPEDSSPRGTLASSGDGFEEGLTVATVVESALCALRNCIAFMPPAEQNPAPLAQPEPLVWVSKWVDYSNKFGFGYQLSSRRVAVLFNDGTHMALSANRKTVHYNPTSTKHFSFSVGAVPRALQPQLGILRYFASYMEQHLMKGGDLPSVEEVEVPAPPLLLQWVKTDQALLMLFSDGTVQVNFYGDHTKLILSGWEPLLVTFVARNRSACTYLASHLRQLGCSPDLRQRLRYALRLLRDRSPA
Assay: Inhibition of PLK3 (unknown origin) at 10 uM relative to control
Conditions: not given

Row | Structure (SMILES) | inhibition
29 | CC(C)Nc1c(C(N)=O)nnc2ccc(-c3ccncc3)cc12 | 73%
30 | C[C@@H](Nc1c(C(N)=O)nnc2cc(-c3ccc(S(C)(=O)=O)cc3)ccc12)C1CC1 | 5%
31 | CC(C)Nc1c(C(N)=O)cnc2cc(-c3ccc(S(C)(=O)=O)cc3)ccc12 | 1%
32 | CS(=O)(=O)c1ccc(-c2ccc3c(NC4CCC4)c(C(N)=O)nnc3c2)cc1 | 10%

Next, values leading:

Row | inhibition | Structure (SMILES)
33 | 0% | CC(C)Nc1c(C(N)=O)nnc2cc(-c3ccncc3)ccc12
34 | 16% | CC(C)Nc1c(C(N)=O)nnc2ccc(-c3cn[nH]c3)cc12

Target: Tyrosine-protein kinase Lck (Homo sapiens) (UniProt P06239)
Sequence (P06239 2-509 limits assumed): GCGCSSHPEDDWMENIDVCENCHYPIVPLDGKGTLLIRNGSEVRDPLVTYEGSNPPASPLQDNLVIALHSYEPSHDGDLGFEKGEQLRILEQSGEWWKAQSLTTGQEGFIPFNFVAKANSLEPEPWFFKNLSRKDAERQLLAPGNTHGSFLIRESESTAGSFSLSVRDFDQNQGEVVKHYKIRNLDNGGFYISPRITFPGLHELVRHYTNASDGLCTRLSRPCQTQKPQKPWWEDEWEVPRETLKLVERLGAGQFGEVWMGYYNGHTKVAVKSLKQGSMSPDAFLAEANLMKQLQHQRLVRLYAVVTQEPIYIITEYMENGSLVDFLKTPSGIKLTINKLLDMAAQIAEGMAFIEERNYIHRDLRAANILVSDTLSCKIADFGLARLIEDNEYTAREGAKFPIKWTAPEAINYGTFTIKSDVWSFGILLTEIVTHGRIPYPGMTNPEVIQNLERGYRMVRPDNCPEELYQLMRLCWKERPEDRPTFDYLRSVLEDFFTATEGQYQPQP
Assay: Inhibition of LCK (unknown origin) at 10 uM relative to control
Conditions: not given

Row | Structure (SMILES) | inhibition
35 | CC(C)Nc1c(C(N)=O)nnc2ccc(-c3ccncc3)cc12 | 90%
36 | C[C@@H](Nc1c(C(N)=O)nnc2cc(-c3ccc(S(C)(=O)=O)cc3)ccc12)C1CC1 | 81%
37 | CC(C)Nc1c(C(N)=O)cnc2cc(-c3ccc(S(C)(=O)=O)cc3)ccc12 | 31%
38 | CS(=O)(=O)c1ccc(-c2ccc3c(NC4CCC4)c(C(N)=O)nnc3c2)cc1 | 35%

The next lines start with the values.

Row | inhibition | Structure (SMILES)
39 | 85% | CC(C)Nc1c(C(N)=O)nnc2cc(-c3ccncc3)ccc12
40 | 75% | CC(C)Nc1c(C(N)=O)nnc2cc(N3CCOCC3)ccc12
41 | 94% | CC(C)Nc1c(C(N)=O)nnc2ccc(-c3cn[nH]c3)cc12

Tested on: Brain
Assay: Drug uptake in Mdr1(a/b) knock out and P-gp competent FVB mouse brain at 1 mg/kg, iv at 5 mins
Type: ADME, organism-based
Parameters: dose 1 mg/kg, route intravenous
Conditions: in vivo
In short: (§1)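 FVB mice, both Mdr1a/b (-/-) and P-gp-competent wild-type, were given a single 1 mg/kg IV dose. Brain and plasma concentrations were measured 5 min after dosing. Brain uptake was expressed as the brain-to-plasma concentration ratio (Kp). In vivo P-gp efflux was assessed by comparing the knockout and wild-type strains.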

Row | Drug uptake | Structure (SMILES)
42 | Active | CC(C)Nc1c(C(N)=O)nnc2cc(N3CCOCC3)ccc12
43 | Active | CS(=O)(=O)c1ccc(-c2ccc3c(NC4CCC4)c(C(N)=O)nnc3c2)cc1

Target: Platelet-derived growth factor receptor alpha (Homo sapiens, UniProt P16234)
Assay: Inhibition of PDGFRalpha (unknown origin) by TR-FRET assay in presence of ATP
Conditions: not given

Row | IC50 | Structure (SMILES)
44 | 0.022 µM | C[C@@H](Nc1c(C(N)=O)nnc2cc(-c3ccc(S(C)(=O)=O)cc3)ccc12)C1CC1
45 | 0.022 µM | CC(C)Nc1c(C(N)=O)nnc2cc(N3CCOCC3)ccc12
46 | 0.127 µM | CS(=O)(=O)c1ccc(-c2ccc3c(NC4CCC4)c(C(N)=O)nnc3c2)cc1

Target: Macrophage colony-stimulating factor 1 receptor (Homo sapiens, UniProt P07333)
Assay: Inhibition of CSF1R (unknown origin) by TR-FRET assay in presence of ATP
Conditions: not given

Row | IC50 | Structure (SMILES)
47 | 0.017 µM | C[C@@H](Nc1c(C(N)=O)nnc2cc(-c3ccc(S(C)(=O)=O)cc3)ccc12)C1CC1
48 | 0.054 µM | CC(C)Nc1c(C(N)=O)nnc2cc(N3CCOCC3)ccc12
49 | < 0.04 µM | CS(=O)(=O)c1ccc(-c2ccc3c(NC4CCC4)c(C(N)=O)nnc3c2)cc1

Target: ATP-dependent translocase ABCB1 (Homo sapiens, UniProt P08183)
Assay: Inhibition of MDR1 (unknown origin) transfected in MDCK cells
Type: cell-based
Conditions: not given

Row | inhibition (INH) | Structure (SMILES)
50 | Active | CC(C)Nc1c(C(N)=O)nnc2cc(N3CCOCC3)ccc12
51 | Active | CS(=O)(=O)c1ccc(-c2ccc3c(NC4CCC4)c(C(N)=O)nnc3c2)cc1

Tested on: Mus musculus
Assay: Inhibition of P-gp in Mdr1(a/b) knock out and P-gp competent FVB mouse at 1 mg/kg, iv
Type: functional, organism-based
Parameters: dose 1 mg/kg
Conditions: not given
In short: as §1

Row | Structure (SMILES) | inhibition
52 | CC(C)Nc1c(C(N)=O)nnc2cc(N3CCOCC3)ccc12 | Active
53 | CS(=O)(=O)c1ccc(-c2ccc3c(NC4CCC4)c(C(N)=O)nnc3c2)cc1 | Active

Tested on: not listed separately
Assay: Ratio of drug level in brain to plasma in Mdr1(a/b) knock out and P-gp competent FVB mouse at 1 mg/kg, iv at 5 mins
Type: ADME, organism-based
Parameters: dose 1 mg/kg, route intravenous
Conditions: read-out: BPR
In short: as §1

Row | Kp at 5 min | Structure (SMILES)
54 | 11.4 | CC(C)Nc1c(C(N)=O)nnc2cc(N3CCOCC3)ccc12
55 | 0.76 | CS(=O)(=O)c1ccc(-c2ccc3c(NC4CCC4)c(C(N)=O)nnc3c2)cc1

Target: T2, Leucine-rich repeat serine/threonine-protein kinase 2 (Homo sapiens, UniProt Q5S007, G2019S)
T2 sequence (Q5S007 whole entry G2019S): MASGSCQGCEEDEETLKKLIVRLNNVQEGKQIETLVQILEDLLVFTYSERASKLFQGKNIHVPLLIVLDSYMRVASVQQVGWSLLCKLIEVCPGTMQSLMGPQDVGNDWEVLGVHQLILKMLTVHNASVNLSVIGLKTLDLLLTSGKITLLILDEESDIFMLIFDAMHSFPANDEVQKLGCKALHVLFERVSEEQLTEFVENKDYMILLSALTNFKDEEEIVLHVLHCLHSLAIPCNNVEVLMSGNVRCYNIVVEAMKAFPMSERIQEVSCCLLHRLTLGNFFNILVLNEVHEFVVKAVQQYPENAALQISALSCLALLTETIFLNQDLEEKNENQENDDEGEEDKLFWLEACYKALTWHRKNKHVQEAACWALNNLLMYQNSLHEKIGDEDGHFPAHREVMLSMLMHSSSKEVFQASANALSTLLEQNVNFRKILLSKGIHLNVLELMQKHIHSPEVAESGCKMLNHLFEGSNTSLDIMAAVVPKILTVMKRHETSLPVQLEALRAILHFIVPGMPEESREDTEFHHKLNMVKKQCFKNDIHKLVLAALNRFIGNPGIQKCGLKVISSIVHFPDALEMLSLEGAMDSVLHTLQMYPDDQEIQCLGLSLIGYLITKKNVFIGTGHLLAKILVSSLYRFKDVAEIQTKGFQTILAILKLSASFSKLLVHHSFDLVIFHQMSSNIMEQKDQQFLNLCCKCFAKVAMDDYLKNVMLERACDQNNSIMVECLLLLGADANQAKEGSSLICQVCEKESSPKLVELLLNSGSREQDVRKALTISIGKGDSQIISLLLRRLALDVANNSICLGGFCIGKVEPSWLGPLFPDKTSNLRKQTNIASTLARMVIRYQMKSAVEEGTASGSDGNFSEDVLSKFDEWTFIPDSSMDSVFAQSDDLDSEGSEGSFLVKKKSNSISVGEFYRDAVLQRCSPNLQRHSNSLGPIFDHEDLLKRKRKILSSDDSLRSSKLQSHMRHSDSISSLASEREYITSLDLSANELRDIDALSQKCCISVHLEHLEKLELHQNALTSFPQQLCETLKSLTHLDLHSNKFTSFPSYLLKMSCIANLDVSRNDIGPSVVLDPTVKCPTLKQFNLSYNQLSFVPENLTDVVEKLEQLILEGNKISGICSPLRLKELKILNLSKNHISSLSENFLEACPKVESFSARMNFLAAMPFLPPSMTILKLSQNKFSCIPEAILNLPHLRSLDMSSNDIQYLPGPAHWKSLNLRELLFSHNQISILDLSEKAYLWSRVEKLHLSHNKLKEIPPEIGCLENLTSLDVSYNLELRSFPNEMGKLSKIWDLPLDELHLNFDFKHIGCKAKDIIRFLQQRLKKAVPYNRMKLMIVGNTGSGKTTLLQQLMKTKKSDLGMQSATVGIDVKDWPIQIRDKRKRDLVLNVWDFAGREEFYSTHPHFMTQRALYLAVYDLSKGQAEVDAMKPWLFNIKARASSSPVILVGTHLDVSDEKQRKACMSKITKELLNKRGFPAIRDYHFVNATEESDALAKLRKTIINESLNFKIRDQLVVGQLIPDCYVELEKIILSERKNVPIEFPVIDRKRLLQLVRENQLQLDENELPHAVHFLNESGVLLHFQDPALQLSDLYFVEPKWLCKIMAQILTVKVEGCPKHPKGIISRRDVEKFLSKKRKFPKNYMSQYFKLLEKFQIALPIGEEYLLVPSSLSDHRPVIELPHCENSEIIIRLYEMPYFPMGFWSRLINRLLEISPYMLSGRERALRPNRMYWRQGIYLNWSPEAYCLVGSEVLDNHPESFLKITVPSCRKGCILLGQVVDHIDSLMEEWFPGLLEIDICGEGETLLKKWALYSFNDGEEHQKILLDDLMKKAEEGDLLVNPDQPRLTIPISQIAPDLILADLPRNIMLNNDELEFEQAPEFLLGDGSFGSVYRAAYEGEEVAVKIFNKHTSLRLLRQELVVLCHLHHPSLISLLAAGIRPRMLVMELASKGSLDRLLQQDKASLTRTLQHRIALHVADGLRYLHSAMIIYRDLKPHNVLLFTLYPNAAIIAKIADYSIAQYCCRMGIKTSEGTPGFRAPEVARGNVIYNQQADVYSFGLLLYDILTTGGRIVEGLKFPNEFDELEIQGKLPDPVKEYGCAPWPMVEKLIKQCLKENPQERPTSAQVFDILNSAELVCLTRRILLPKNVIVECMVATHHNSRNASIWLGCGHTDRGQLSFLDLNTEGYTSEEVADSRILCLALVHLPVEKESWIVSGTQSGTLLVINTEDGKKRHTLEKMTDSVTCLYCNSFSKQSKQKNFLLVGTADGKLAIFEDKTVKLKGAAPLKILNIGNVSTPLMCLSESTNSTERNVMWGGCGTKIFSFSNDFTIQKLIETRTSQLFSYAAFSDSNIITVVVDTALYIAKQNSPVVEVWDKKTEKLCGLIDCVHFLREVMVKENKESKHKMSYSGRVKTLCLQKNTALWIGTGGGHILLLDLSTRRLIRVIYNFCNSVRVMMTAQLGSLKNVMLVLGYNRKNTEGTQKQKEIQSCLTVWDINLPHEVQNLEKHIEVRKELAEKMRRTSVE
Assay: Inhibition of LRRK2 G2019S mutant (unknown origin) transfected in HEK293 cells assessed as inhibition of S935 phosphorylation
Type: cell-based
Conditions: not given

Row | EC50 | Structure (SMILES)
56 | 0.07 µM | C[C@@H](Nc1c(C(N)=O)nnc2cc(-c3ccc(S(C)(=O)=O)cc3)ccc12)C1CC1
57 | 0.109 µM | CC(C)Nc1c(C(N)=O)nnc2ccc(-c3cn[nH]c3)cc12

Target: T2, Leucine-rich repeat serine/threonine-protein kinase 2
Assay: Inhibition of GST-tagged LRRK2 G2019S mutant (970 to 2527 amino acid residues) (unknown origin) assessed as inhibition of biotinylated-LRRKtide phosphorylation by HTRF assay in presence of ATP
Conditions: not given

Row | Structure (SMILES) | IC50
58 | CC(C)Nc1c(C(N)=O)nnc2ccc(-c3ccncc3)cc12 | 0.066 µM
59 | C[C@@H](Nc1c(C(N)=O)nnc2cc(-c3ccc(S(C)(=O)=O)cc3)ccc12)C1CC1 | 0.007 µM
60 | CS(=O)(=O)c1ccc(-c2ccc3c(NC4CCC4)c(C(N)=O)nnc3c2)cc1 | 0.019 µM

The remaining lines, values ahead:

Row | IC50 | Structure (SMILES)
61 | 0.012 µM | CC(C)Nc1c(C(N)=O)nnc2cc(N3CCOCC3)ccc12
62 | 0.005 µM | CC(C)Nc1c(C(N)=O)nnc2ccc(-c3cn[nH]c3)cc12

Target: Leucine-rich repeat serine/threonine-protein kinase 2 (Homo sapiens, UniProt Q5S007)
Sequence (Q5S007 whole entry, the tested form may be a part): as the sequence (Q5S007 whole entry G2019S) above, with S2019G counted along it
Assay: Inhibition of wild type GST-tagged LRRK2 (970 to 2527 amino acid residues) (unknown origin) assessed as inhibition of biotinylated-LRRKtide phosphorylation by HTRF assay in presence of ATP
Conditions: not given

Row | Structure (SMILES) | IC50
63 | C[C@@H](Nc1c(C(N)=O)nnc2cc(-c3ccc(S(C)(=O)=O)cc3)ccc12)C1CC1 | 0.001 µM
64 | CC(C)Nc1c(C(N)=O)cnc2cc(-c3ccc(S(C)(=O)=O)cc3)ccc12 | 0.035 µM

Continued, values first:

Row | IC50 | Structure (SMILES)
65 | 0.009 µM | CC(C)Nc1c(C(N)=O)nnc2cc(N3CCOCC3)ccc12
66 | 0.001 µM | CC(C)Nc1c(C(N)=O)nnc2ccc(-c3cn[nH]c3)cc12
